In ChEMBL document CHEMBL4354800, “Amphiphilic nebramine-based hybrids Rescue legacy antibiotics from intrinsic resistance in multidrug-resistant Gram-negative bacilli” (Eur J Med Chem, 2019):

Columns and labels:
[1] = test system: Pseudomonas aeruginosa; assay: Potentiation of ciprofloxacin-induced antibacterial activity against MDR/XDR Pseudomonas aeruginosa isolate PA260-97103 harboring GyrA T83I mutant assessed as fold reduction in ciprofloxacin MIC at 9 uM incubated for 18 hrs by broth microdilution method; assay type: functional
[2] = test system: Pseudomonas aeruginosa; assay: Potentiation of ciprofloxacin-induced antibacterial activity against MDR/XDR Pseudomonas aeruginosa isolate 100036 harboring GyrA T83I mutant assessed as fold reduction in ciprofloxacin MIC at 9 uM incubated for 18 hrs by broth microdilution method; assay type: functional
[3] = test system: Pseudomonas aeruginosa; assay: Potentiation of ciprofloxacin-induced antibacterial activity against MDR/XDR Pseudomonas aeruginosa isolate 91433 devoid of GyrA T83I mutant assessed as fold reduction in ciprofloxacin MIC at 9 uM incubated for 18 hrs by broth microdilution method; assay type: functional
[4] = test system: Pseudomonas aeruginosa; assay: Potentiation of rifampicin-induced antibacterial activity against MDR/XDR Pseudomonas aeruginosa isolate 91433 devoid of GyrA T83I mutant assessed as fold reduction in rifampicin MIC at 9 uM incubated for 18 hrs by broth microdilution method; assay type: functional
Outline: (§1)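 CLSI broth microdilution. Overnight cultures were set to 0.5 McFarland in saline, diluted 1:50 in Mueller-Hinton broth to a final 5 × 10^5 CFU/mL, and incubated 18 h at 37 °C against 2-fold antibiotic dilutions. A fixed adjuvant level was present throughout. MIC = lowest concentration with no visible turbidity, confirmed at 590 nm. Potentiation = fold drop in antibiotic MIC versus antibiotic alone.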

[5] = test system: Acinetobacter baumannii; assay: Antimicrobial activity against multidrug-resistant Acinetobacter baumannii AB92247 incubated for 18 hrs by broth dilution method; assay type: functional; details: AB92247, 18 h
Outline: (§2)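 Broth microdilution per CLSI: overnight cultures set to 0.5 McFarland in saline, diluted 1:50 in Mueller-Hinton broth to a final 5 × 10^5 CFU/mL, added to 2-fold serial dilutions, incubated 18 h at 37 °C; MIC is the lowest concentration without visible turbidity, confirmed at 590 nm.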

[6] = test system: Acinetobacter baumannii; assay: Antimicrobial activity against multidrug-resistant Acinetobacter baumannii AB110193 incubated for 18 hrs by broth dilution method; assay type: functional; details: AB110193, 18 h; outline: as §2
[7] = test system: Acinetobacter baumannii; assay: Synergistic antibacterial activity against multidrug-resistant Acinetobacter baumannii AB92247 assessed as fractional inhibitory concentration index in presence of rifampicin incubated for 18 hrs by broth dilution method; assay type: functional
[8] = test system: Acinetobacter baumannii; assay: Synergistic antibacterial activity against multidrug-resistant Acinetobacter baumannii AB110193 assessed as fractional inhibitory concentration index in presence of rifampicin incubated for 18 hrs by broth dilution method; assay type: functional
[9] = test system: Klebsiella pneumoniae; assay: Potentiation of minocycline-induced antibacterial activity against Klebsiella pneumoniae 113250 assessed as fold reduction in minocycline MIC at 4.1 uM incubated for 18 hrs by broth dilution method; assay type: functional
Outline: (§3)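 Antibiotic MIC determined by CLSI broth microdilution (MHB, 5 × 10^5 CFU/mL, 18 h, 37 °C), once alone and once with a fixed concentration of the adjuvant. Potentiation is the ratio of the antibiotic MIC alone to its MIC in the presence of the adjuvant.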

[10] = test system: Klebsiella pneumoniae; assay: Potentiation of minocycline-induced antibacterial activity against Klebsiella pneumoniae 113254 assessed as fold reduction in minocycline MIC at 4.1 uM incubated for 18 hrs by broth dilution method; assay type: functional; outline: as §3
[11] = test system: Klebsiella pneumoniae; assay: Potentiation of rifampicin-induced antibacterial activity against Klebsiella pneumoniae 113254 assessed as fold reduction in rifampicin MIC at 4.1 uM incubated for 18 hrs by broth dilution method; assay type: functional; outline: as §3
[12] = test system: Pseudomonas aeruginosa; assay: Antimicrobial activity against XDR Pseudomonas aeruginosa isolate PA264 infected in Galleria mellonella larvae assessed as increase in survival rate co-administered with rifampicin at 2 hrs post-inoculation measured every 6 hrs for upto 24 hrs; assay type: functional, organism-based
Outline: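 G. mellonella larvae each received an injection of about 5 CFU of PA264 (culture adjusted to 0.5 McFarland, then diluted in PBS to 5 × 10^2 CFU/mL) and were held 2 h at 37 °C. A single injection followed: rifampicin plus adjuvant at 25+25, 50+50 or 75+75 mg/kg, or PBS. Larvae were kept at 37 °C and scored every 6 h up to 24 h; no response to touch counted as dead. Total n=30 per group; Kaplan-Meier analysis.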

[13] = test system: Pseudomonas aeruginosa; assay: Potentiation of minocycline-induced antibacterial activity against wild type Pseudomonas aeruginosa PAO1 assessed as fold reduction in minocycline MIC at 4.1 uM incubated for 18 hrs by broth microdilution method; assay type: functional; outline: as §3
[14] = test system: Klebsiella pneumoniae; assay: Potentiation of minocycline-induced antibacterial activity against Klebsiella pneumoniae 116381 assessed as fold reduction in minocycline MIC at 4.1 uM incubated for 18 hrs by broth dilution method; assay type: functional; outline: as §3
[15] = test system: Pseudomonas aeruginosa; assay: Potentiation of moxifloxacin-induced antibacterial activity against wild type Pseudomonas aeruginosa PAO1 assessed as fold reduction in moxifloxacin MIC at 7.5 uM incubated for 18 hrs by broth microdilution method; assay type: functional; outline: as §1
[16] = test system: Pseudomonas aeruginosa; assay: Potentiation of moxifloxacin-induced antibacterial activity against MDR/XDR Pseudomonas aeruginosa isolate PA259-96918 harboring GyrA T83I mutant assessed as fold reduction in moxifloxacin MIC at 7.5 uM incubated for 18 hrs by broth microdilution method; assay type: functional; outline: as §1
[17] = test system: Pseudomonas aeruginosa; assay: Potentiation of minocycline-induced antimicrobial activity against MDR/XDR Pseudomonas aeruginosa isolate PA259-96918 harboring GyrA Thr83Ile mutant assessed as minocycline MIC50 incubated for 18 hrs by broth microdilution method (reference value: 16 microg/ml); assay type: functional; details: isolate PA259-96918, 18 h
[18] = test system: Pseudomonas aeruginosa; assay: Potentiation of minocycline-induced antimicrobial activity against MDR/XDR Pseudomonas aeruginosa isolate PA264-104354 harboring GyrA Thr83Ile mutant assessed as minocycline MIC50 incubated for 18 hrs by broth microdilution method (reference value: 16 microg/ml); assay type: functional; details: isolate PA264-104354, 18 h
[19] = test system: Pseudomonas aeruginosa; assay: Potentiation of rifampicin-induced antimicrobial activity against MDR/XDR Pseudomonas aeruginosa isolate PA260-97103 harboring GyrA Thr83Ile mutant assessed as rifampicin MIC50 incubated for 18 hrs by broth microdilution method (reference value: 8 microg/ml); assay type: functional; details: isolate PA260-97103, 18 h
[20] = test system: Pseudomonas aeruginosa; assay: Potentiation of rifampicin-induced antimicrobial activity against MDR/XDR Pseudomonas aeruginosa isolate PA262-101856 harboring GyrA Thr83Ile mutant assessed as rifampicin MIC50 incubated for 18 hrs by broth microdilution method (reference value: 8 microg/ml); assay type: functional; details: isolate PA262-101856, 18 h
[21] = test system: Pseudomonas aeruginosa; assay: Potentiation of minocycline-induced antimicrobial activity against MDR/XDR Pseudomonas aeruginosa isolate PA260-97103 harboring GyrA Thr83Ile mutant assessed as minocycline MIC80 incubated for 18 hrs by broth microdilution method (reference value: 32 microg/ml); assay type: functional; details: isolate PA260-97103, 18 h
[22] = test system: Pseudomonas aeruginosa; assay: Potentiation of rifampicin-induced antimicrobial activity against MDR/XDR Pseudomonas aeruginosa isolate 100036 harboring GyrA Thr83Ile mutant assessed as rifampicin MIC80 incubated for 18 hrs by broth microdilution method (reference value: 16 microg/ml); assay type: functional; details: isolate 100036, 18 h

## Cl.Cl.Cl.Cl.Cl.Cl.NC[C@H]1O[C@H](O[C@H]2[C@H](OCCCCCCCCCCN3CCN(Cc4cccc5ccccc45)CC3)[C@@H](O)[C@H](N)C[C@@H]2N)[C@H](N)C[C@@H]1O
[1]
  fold change (FC): 8
[2]
  fold change (FC): 8
[3]
  fold change (FC): 8
[4]
  fold change (FC): 4

## Cl.Cl.Cl.Cl.Cl.NC[C@H]1O[C@H](O[C@H]2[C@H](OCCCCCCCCCCCCN3CCN(c4cc5c(cc4F)c(=O)c(C(=O)O)cn5C4CC4)CC3)[C@@H](O)[C@H](N)C[C@@H]2N)[C@H](N)C[C@@H]1O
[5]
  MIC: 128 µg/mL
[6]
  MIC: > 128 µg/mL
[7]
  fractional inhibitory concentration index (FICI): 0.039
[8]
  fractional inhibitory concentration index (FICI): 0.016 - 0.031
[9]
  fold change (FC): 2
[10]
  fold change (FC): 2
[11]
  fold change (FC): 64
[12]
  Activity: Dose-dependent effect
[13]
  fold change (FC): 32
[14]
  fold change (FC): 16

## COc1c(N2C[C@@H]3CCCN(CCCCCCCCCCCCO[C@@H]4[C@@H](O)[C@H](N)C[C@H](N)[C@H]4O[C@H]4O[C@H](CN)[C@@H](O)C[C@H]4N)[C@@H]3C2)c(F)cc2c(=O)c(C(=O)O)cn(C3CC3)c12.Cl.Cl.Cl.Cl.Cl
[15]
  fold change (FC): 8
[16]
  fold change (FC): 16
[17]
  MIC50: 0.5 µg/mL
[18]
  MIC50: 0.5 µg/mL
[19]
  MIC50: 0.06 µg/mL
[20]
  MIC50: 0.06 µg/mL
[21]
  MIC80: 1 µg/mL
[22]
  MIC80: 0.13 µg/mL
